Measurements reported in ChEMBL document CHEMBL1144782, “Isoindolo[2,1-a]quinoxaline derivatives, novel potent antitumor agents with dual inhibition of tubulin polymerization and topoisomerase I” (2008).

What was measured:
[1] = tested on: HOP-92; experiment: Antitumor activity against human HOP92 cells; assay type: functional
How it was run: (§1)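 Run by the NCI in its in vitro disease-oriented screen of about 60 human tumour cell lines. For each line it reports pGI50 (50% net growth inhibition), pTGI (total growth inhibition) and pLC50 (50% net cell death), each as –log molar concentration. Where an effect was not reached within the tested range, the highest tested concentration was used.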

[2] = tested on: NCI-H226; experiment: Antitumor activity against human NCI-H226 cells; assay type: functional; how it was run: as §1
[3] = Antitumor activity against human NCI-H322 cells; assay type: functional; how it was run: as §1
[4] = tested on: NCI-H522; experiment: Antitumor activity against human NCI-H522 cells; assay type: functional; how it was run: as §1
[5] = tested on: COLO 205; experiment: Antitumor activity against human COLO205 cells; assay type: functional; how it was run: as §1
[6] = tested on: HT-29; experiment: Antitumor activity against human HT29 cells; assay type: functional; how it was run: as §1
[7] = tested on: KM12; experiment: Antitumor activity against human KM12 cells; assay type: functional; how it was run: as §1
[8] = tested on: SW-620; experiment: Antitumor activity against human SW620 cells; assay type: functional
How it was run: (§2)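 NCI 60-cell-line screen. Parameters were GI50 (50% net growth inhibition), TGI and LC50, each reported as –log molar concentration. Where an effect was not reached within the tested range, the highest tested concentration was used in the calculation.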

[9] = tested on: SF-268; experiment: Antitumor activity against human SF268 cells; assay type: functional; how it was run: as §1
[10] = tested on: SF-295; experiment: Antitumor activity against human SF295 cells; assay type: functional; how it was run: as §1
[11] = tested on: SNB-19; experiment: Antitumor activity against human SNB19 cells; assay type: functional; how it was run: as §1
[12] = tested on: SNB-75; experiment: Antitumor activity against human SNB75 cells; assay type: functional; conditions: Homo sapiens, SNB-75; how it was run: as §1
[13] = tested on: LOX IMVI; experiment: Antitumor activity against human LOXIMVI cells; assay type: functional; how it was run: as §1
[14] = tested on: Malme-3M; experiment: Antitumor activity against human MALME3M cells; assay type: functional; how it was run: as §1
[15] = tested on: M14; experiment: Antitumor activity against human M14 cells; assay type: functional; how it was run: as §1
[16] = tested on: SK-MEL-2; experiment: Antitumor activity against human SKMEL2 cells; assay type: functional; how it was run: as §1
[17] = tested on: SK-MEL-28; experiment: Antitumor activity against human SKMEL28 cells; assay type: functional; how it was run: as §1
[18] = tested on: UACC-257; experiment: Antitumor activity against human UACC257 cells; assay type: functional; how it was run: as §2
[19] = tested on: UACC-62; experiment: Antitumor activity against human UACC62 cells; assay type: functional; how it was run: as §2
[20] = tested on: IGROV-1; experiment: Antitumor activity against human IGROV1 cells; assay type: functional; how it was run: as §1
[21] = tested on: OVCAR-8; experiment: Antitumor activity against human OVCAR8 cells; assay type: functional; how it was run: as §1
[22] = tested on: A498; experiment: Antitumor activity against human A498 cells; assay type: functional; how it was run: as §1
[23] = tested on: CAKI-1; experiment: Antitumor activity against human CAKI1 cells; assay type: functional; how it was run: as §1
[24] = tested on: RXF 393; experiment: Antitumor activity against human RXF393 cells; assay type: functional; how it was run: as §1
[25] = molecular target: Tubulin (Sus scrofa) (UniProt P02554+P02550); experiment: Inhibition of pig brain tubulin polymerization
Chain of Tubulin (Sus scrofa) (P02550 whole entry, looked up): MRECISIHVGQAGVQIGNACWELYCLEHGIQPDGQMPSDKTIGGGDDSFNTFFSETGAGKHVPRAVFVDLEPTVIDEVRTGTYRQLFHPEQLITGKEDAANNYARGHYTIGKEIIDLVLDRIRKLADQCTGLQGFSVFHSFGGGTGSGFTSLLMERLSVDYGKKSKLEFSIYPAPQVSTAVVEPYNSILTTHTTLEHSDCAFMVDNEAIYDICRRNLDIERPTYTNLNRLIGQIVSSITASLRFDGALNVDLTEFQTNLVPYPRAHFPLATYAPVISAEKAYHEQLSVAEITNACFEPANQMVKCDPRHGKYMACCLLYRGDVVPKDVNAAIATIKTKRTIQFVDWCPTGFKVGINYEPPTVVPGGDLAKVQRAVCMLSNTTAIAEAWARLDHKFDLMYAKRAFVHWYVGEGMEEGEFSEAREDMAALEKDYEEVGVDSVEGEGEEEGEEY
Chain of Tubulin (Sus scrofa) (P02554 whole entry, looked up): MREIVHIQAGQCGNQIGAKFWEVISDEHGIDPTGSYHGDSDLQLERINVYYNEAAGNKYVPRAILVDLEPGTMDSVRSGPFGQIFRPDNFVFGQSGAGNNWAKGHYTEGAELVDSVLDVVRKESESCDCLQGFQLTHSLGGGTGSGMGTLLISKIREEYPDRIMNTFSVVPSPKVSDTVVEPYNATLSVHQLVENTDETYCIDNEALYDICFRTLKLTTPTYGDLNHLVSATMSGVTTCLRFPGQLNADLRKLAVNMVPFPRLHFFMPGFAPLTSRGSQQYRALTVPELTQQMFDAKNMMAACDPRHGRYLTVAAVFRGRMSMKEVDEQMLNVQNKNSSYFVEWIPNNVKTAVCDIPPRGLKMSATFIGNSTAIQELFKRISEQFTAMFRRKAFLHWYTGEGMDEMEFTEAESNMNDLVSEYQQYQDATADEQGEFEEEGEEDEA

[26] = tested on: NCI-H460; experiment: Cell viability against human NCI-H460 cells at 10 uM; assay type: functional
[27] = tested on: CCRF-CEM; experiment: Antitumor activity against human CCRF-CEM cells; assay type: functional; how it was run: as §1
[28] = tested on: MOLT-4; experiment: Antitumor activity against human MOLT4 cells; assay type: functional; how it was run: as §1
[29] = tested on: A549; experiment: Antitumor activity against human A549 cells; assay type: functional; how it was run: as §1
[30] = tested on: EKVX; experiment: Antitumor activity against human EKVX cells; assay type: functional; how it was run: as §1
[31] = tested on: SN12C; experiment: Antitumor activity against human SN12C cells; assay type: functional; how it was run: as §1
[32] = tested on: TK-10; experiment: Antitumor activity against human TK10 cells; assay type: functional; how it was run: as §2
[33] = tested on: PC-3; experiment: Antitumor activity against human PC3 cells; assay type: functional; how it was run: as §1
[34] = tested on: MCF7; experiment: Antitumor activity against human MCF7 cells; assay type: functional; how it was run: as §1
[35] = Antitumor activity against human […] cells; assay type: functional; how it was run: as §1
[36] = tested on: MDA-MB-435; experiment: Antitumor activity against human MDA-MB-435 cells; assay type: functional; how it was run: as §1
[37] = tested on: MCF7; experiment: Growth inhibition of human MCF7 cells after 72 hrs by MTT assay; assay type: functional; conditions: MCF7, 72 h
How it was run: (§3)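 Growth inhibition by MTT after 72 h incubation. Resistant sublines: LoVoDoxo and MCF-7 MDR were kept in 0.1 µg/mL doxorubicin; CEMVbl-100 was selected against vinblastine. GI50 given as mean ± SEM of three independent experiments. Resistance index is resistant-line GI50 over parental GI50.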

[38] = tested on: MCF7; experiment: Growth inhibition of human multidrug-resistant MCF7 cells after 72 hrs by MTT assay; assay type: functional; conditions: MCF7, 72 h; how it was run: as §3
[39] = tested on: MCF7; experiment: Resistance index, Ratio of GI50 for human multidrug-resistant MCF7 cells to GI50 for human MCF7 cells; assay type: functional; how it was run: as §3
[40] = tested on: CCRF-CEM; experiment: Growth inhibition of human vinblastine-resistant CEM cells after 72 hrs by MTT assay; assay type: functional; how it was run: as §3
[41] = read-out: Log LC50 (the source's name) (converted)

Work on O=c1[nH]c2cc(Cl)c(Cl)cc2n2cc3ccccc3c12 yielded a GI50 [1] of 18.2 µM, an LC50 [1] of 66.1 µM and a TGI ([1]; read-out: pTGI (converted)) of 34.7 µM. For the same compound, the GI50 [2] was 18.6 µM, the LC50 (50% net cell kill) [2] was 69.2 µM and the TGI ([2]; read-out: pTGI (converted)) was 35.5 µM. For the same compound, the GI50 [3] was 13.5 µM, the LC50 (50% net cell death) [3] was 55 µM and the TGI ([3]; read-out: pTGI (converted)) was 26.9 µM. For the same compound, the GI50 [4] was 10.2 µM, the CC50 [4, 41] was 93.3 µM and the TGI ([4]; read-out: pTGI (converted)) was 30.9 µM. The GI50 [5] was 29.5 µM, the LC50 [5] was > 100 µM and the TGI ([5]; read-out: pTGI (converted)) was 39.8 µM. For the same compound, the GI50 [6] was 28.8 µM, the LC50 [6] was > 100 µM and the TGI ([6]; read-out: pTGI (converted)) was > 100 µM. For the same compound, the GI50 [7] was 17.4 µM, the LC50 (50% net cell death) [7] was 56.2 µM and the TGI ([7]; read-out: pTGI (converted)) was 30.9 µM. It also gave a GI50 [8] of 15.8 µM, a CC50 [8, 41] of 53.7 µM and a TGI ([8]; read-out: pTGI (converted)) of 29.5 µM. The GI50 [9] was 24 µM, the CC50 [9, 41] was 75.9 µM and the TGI ([9]; read-out: pTGI (converted)) was 42.7 µM. For the same compound, the GI50 [10] was 16.2 µM, the CC50 [10, 41] was 55 µM and the TGI ([10]; read-out: pTGI (converted)) was 30.2 µM. For the same compound, the GI50 [11] was 21.9 µM, the CC50 [11, 41] was > 100 µM and the TGI ([11]; read-out: pTGI (converted)) was 56.2 µM. For the same compound, the GI50 [12] was 21.4 µM, the LC50 [12] was > 100 µM and the TGI ([12]; read-out: pTGI (converted)) was 53.7 µM. The GI50 [13] was 17.4 µM, the LC50 (50% net cell kill) [13] was 56.2 µM and the TGI ([13]; read-out: pTGI (converted)) was 30.9 µM. For the same compound, the GI50 [14] was 17 µM, the CC50 [14, 41] was 63.1 µM and the TGI ([14]; read-out: pTGI (converted)) was 32.4 µM. For the same compound, the GI50 [15] was 22.9 µM, the CC50 [15, 41] was 69.2 µM and the TGI ([15]; read-out: pTGI (converted)) was 39.8 µM. For the same compound, the GI50 [16] was 25.1 µM, the LC50 [16] was > 100 µM and the TGI ([16]; read-out: pTGI (converted)) was 53.7 µM. For the same compound, the GI50 [17] was 33.1 µM, the CC50 [17, 41] was > 100 µM and the TGI ([17]; read-out: pTGI (converted)) was > 100 µM. For the same compound, the GI50 [18] was 20.4 µM, the LC50 [18] was > 100 µM and the TGI ([18]; read-out: pTGI (converted)) was 49 µM. It also gave a GI50 [19] of 16.6 µM, an LC50 [19] of 55 µM and a TGI ([19]; read-out: pTGI (converted)) of 30.2 µM. The GI50 [20] was 17.4 µM, the CC50 [20, 41] was 56.2 µM and the TGI ([20]; read-out: pTGI (converted)) was 30.9 µM. The GI50 [21] was 18.6 µM, the LC50 (50% net cell death) [21] was 57.5 µM and the TGI ([21]; read-out: pTGI (converted)) was 32.4 µM. For the same compound, the GI50 [22] was 15.8 µM, the CC50 [22, 41] was 56.2 µM and the TGI ([22]; read-out: pTGI (converted)) was 30.2 µM. The GI50 [23] was 20.4 µM, the LC50 [23] was 58.9 µM and the TGI ([23]; read-out: pTGI (converted)) was 34.7 µM. The GI50 [24] was 17.4 µM, the CC50 [24, 41] was 56.2 µM and the TGI ([24]; read-out: pTGI (converted)) was 30.9 µM. For the same compound, the Activity [25] was > 10 µM, the Activity [26] was 0% and the GI50 [27] was 21.9 µM. For the same compound, the LC50 [27] was > 100 µM, the TGI ([27]; read-out: pTGI (converted)) was 49 µM and the GI50 [28] was 18.6 µM. The LC50 [28] was 72.4 µM, the TGI ([28]; read-out: pTGI (converted)) was 37.2 µM and the GI50 [29] was 19.1 µM. For the same compound, the CC50 [29, 41] was 63.1 µM, the TGI ([29]; read-out: pTGI (converted)) was 34.7 µM and the GI50 [30] was 21.9 µM. The LC50 (50% net cell kill) [30] was 87.1 µM, the TGI ([30]; read-out: pTGI (converted)) was 43.7 µM and the GI50 [31] was 15.8 µM. The LC50 [31] was 55 µM, the TGI ([31]; read-out: pTGI (converted)) was 29.5 µM and the GI50 [32] was 16.6 µM. For the same compound, the CC50 [32, 41] was 55 µM, the TGI ([32]; read-out: pTGI (converted)) was 30.2 µM and the GI50 [33] was 17.4 µM. It also gave an LC50 (50% net cell death) [33] of 56.2 µM, a TGI ([33]; read-out: pTGI (converted)) of 30.9 µM and a GI50 [34] of 21.4 µM. The LC50 (50% net cell kill) [34] was 72.4 µM, the TGI ([34]; read-out: pTGI (converted)) was 39.8 µM and the GI50 [35] was 17.4 µM. For the same compound, the LC50 [35] was 61.7 µM, the TGI ([35]; read-out: pTGI (converted)) was 32.4 µM and the GI50 [36] was 17 µM. For the same compound, the LC50 (50% net cell death) [36] was 55 µM, the TGI ([36]; read-out: pTGI (converted)) was 30.2 µM and the GI50 [37] was 3.3 µM. It also gave a GI50 [38] of 7.6 µM, a RatioGI50 [39] of 2.3 and a GI50 [40] of 1.9 µM.
